In ChEMBL document CHEMBL4229446, “Development of Novel Monoamine Oxidase-B (MAO-B) Inhibitors with Reduced Blood-Brain Barrier Permeability for the Potential Management of Noncentral Nervous System (CNS) Diseases” (J Med Chem, 2018):

What was measured:
[1] = Tmax in C57BL/6 mouse brain at 24.5 mg/kg, sc administered as single dose measured 24 hrs by UPLC-MS/MS analysis; type: ADME, organism-based
Summary of the method: (§1)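 Brain portion homogenised in 50 mM ammonium formate with beads, acidified organic extraction, UPLC-MS/MS. ng/g read as ng/mL. Noncompartmental analysis; values above or below quantification limit, or undetected, excluded.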

[2] = Ratio of AUClast in brain to plasma in C57BL/6 mouse at 24.5 mg/kg, po administered as single dose measured 24 hrs by UPLC-MS/MS analysis; type: ADME, organism-based
Summary of the method: (§2)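 15 animals dosed, 3 sacrificed at each of 1, 2, 4, 6 and 24 h. Plasma and brain homogenate were extracted and quantified by UPLC-MS/MS. Parameters came from noncompartmental analysis. Values above or below the limit of quantification, or undetected, were omitted. Kp = AUClast brain/plasma.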

[3] = Tmax in C57BL/6 mouse brain at 24.5 mg/kg, po administered as single dose measured 24 hrs by UPLC-MS/MS analysis; type: ADME, organism-based; summary of the method: as §1
[4] = AUClast in C57BL/6 mouse brain at 24.5 mg/kg, po administered as single dose measured 24 hrs by UPLC-MS/MS analysis; type: ADME, organism-based; parameters: dose 24.5 mg/kg, route oral, time 0 - last; summary of the method: as §2
[5] = Apparent half-life of the terminal disposition phase in C57BL/6 mouse plasma at 24.5 mg/kg, sc administered as single dose measured 24 hrs by UPLC-MS/MS analysis; type: ADME, organism-based; details: read-out: t1/2 lambda z (converted); summary of the method: as §2
[6] = Tmax in C57BL/6 mouse brain at 23.4 mg/kg, sc administered as single dose measured 24 hrs by UPLC-MS/MS analysis; type: ADME, organism-based
Summary of the method: (§3)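 15 animals dosed, 3 killed at each of 1, 2, 4, 6 and 24 h. Plasma and brain homogenate (ammonium formate, acidified organic extraction) assayed by UPLC-MS/MS, brain ng/g taken as ng/mL. Noncompartmental parameters exclude values above/below quantification limit or undetected. Kp = AUClast brain/plasma.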

[7] = biological target: T1, Amine oxidase [flavin-containing] B (Homo sapiens, UniProt P27338); test: Inhibition of human recombinant MAO-B expressed in baculovirus infected BTI-TN-5B1-4 insect cells using benzylamine as substrate preincubated for 1 hr followed by substrate addition and measured after 30 mins by resazurin dye-based fluorescence assay; type: cell-based
T1 sequence (P27338 whole entry): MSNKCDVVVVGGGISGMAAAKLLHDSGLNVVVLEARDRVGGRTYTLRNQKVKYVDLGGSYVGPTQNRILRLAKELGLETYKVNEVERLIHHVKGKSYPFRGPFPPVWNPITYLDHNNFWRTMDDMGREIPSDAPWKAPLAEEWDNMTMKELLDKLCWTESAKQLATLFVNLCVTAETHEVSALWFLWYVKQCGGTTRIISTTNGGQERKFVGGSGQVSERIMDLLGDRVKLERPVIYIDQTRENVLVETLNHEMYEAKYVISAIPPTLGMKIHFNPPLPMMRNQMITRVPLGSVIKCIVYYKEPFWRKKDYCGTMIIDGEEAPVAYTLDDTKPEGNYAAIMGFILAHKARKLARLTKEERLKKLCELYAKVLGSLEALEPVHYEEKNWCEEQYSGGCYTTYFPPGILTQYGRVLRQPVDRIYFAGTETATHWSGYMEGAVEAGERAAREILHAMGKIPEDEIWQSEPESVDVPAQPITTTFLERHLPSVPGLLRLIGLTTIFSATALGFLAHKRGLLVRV

[8] = Apparent half-life of the terminal disposition phase in C57BL/6 mouse plasma at 23.4 mg/kg, iv administered as single dose measured 24 hrs by UPLC-MS/MS analysis; type: ADME, organism-based; details: read-out: t1/2 lambda z (converted)
Summary of the method: (§4)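 21 animals dosed at 0 min, 3 killed per time point (0, 5, 15, 30 min, 1, 4, 24 h). Plasma extracted by protein precipitation/phospholipid removal. Brain homogenized in 50 mM ammonium formate, then extracted in acidified organic solvent. Both quantified by UPLC-MS/MS (MRM), brain ng/g taken as ng/mL. Noncompartmental analysis. Kp = AUClast brain/plasma.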

[9] = Apparent half-life of the terminal disposition phase in C57BL/6 mouse plasma at 23.4 mg/kg, sc administered as single dose measured 24 hrs by UPLC-MS/MS analysis; type: ADME, organism-based; details: read-out: t1/2 lambda z (converted); summary of the method: as §3
[10] = Cmax in C57BL/6 mouse plasma at 23.4 mg/kg, iv administered as single dose measured 24 hrs by UPLC-MS/MS analysis; type: ADME, organism-based; parameters: dose 23.4 mg/kg, route intravenous; summary of the method: as §4
[11] = Tmax in C57BL/6 mouse plasma at 23.4 mg/kg, sc administered as single dose measured 24 hrs by UPLC-MS/MS analysis; type: ADME, organism-based; summary of the method: as §3
[12] = Apparent half-life of the terminal disposition phase in C57BL/6 mouse plasma at 23.4 mg/kg, po administered as single dose measured 24 hrs by UPLC-MS/MS analysis; type: ADME, organism-based; details: read-out: t1/2 lambda z (converted); summary of the method: as §3
[13] = Metabolic stability in mouse liver microsomes assessed as parent compound remaining at 1 uM after 60 mins by UPLC-MS/MS analysis; type: ADME, microsome; details: liver microsomes, read-out: Stability
Summary of the method: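 Compound at 1 μM with 0.5 mg/mL mouse or human liver microsomes in 100 mM potassium phosphate pH 7.4, 3.3 mM MgCl2, 1 mM NADPH, at 37 °C. Started with NADPH; minus-NADPH control run. Stopped at 0, 5, 15, 30, 45 and 60 min with acetonitrile/formic acid plus internal standard. Parent remaining by UPLC-MS/MS, in triplicate.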

[14] = AUClast in C57BL/6 mouse plasma at 23.4 mg/kg, sc administered as single dose measured 24 hrs by UPLC-MS/MS analysis; type: ADME, organism-based; parameters: dose 23.4 mg/kg, time 0 - last, route subcutaneous; summary of the method: as §3
[15] = Apparent half-life of the terminal disposition phase in C57BL/6 mouse brain at 23.4 mg/kg, sc administered as single dose measured 24 hrs by UPLC-MS/MS analysis; type: ADME, organism-based; details: read-out: t1/2 lambda z (converted); summary of the method: as §3

Compound	Tmax [1]	Kp at 24 h [2]	Tmax [3]	AUC(0-t) at 24 h [4]	half-life [5]	Tmax [6]	IC50 [7]	half-life [8]	half-life [9]	Cmax [10]	Tmax [11]	half-life [12]	remaining at 1 h, 1 µM [13]	AUC(0-t) at 24 h [14]	half-life [15]
C[C@H](Cc1ccc(OCc2ccc(Br)c(Cl)c2)cc1)N(C)CC(=O)O	6 h	0.12	6 h	12600 ng·h/mL	4.81 h	–	–	–	–	–	–	–	–	–	–
CN(CC(=O)O)[C@H](CC#N)Cc1ccc(OCc2ccc(Cl)c(Cl)c2)cc1	–	–	–	–	–	1 h	206 nM	0.74 h	3.62 h	52.1 µg/mL	1 h	2.93 h	39%	35100 ng·h/mL	1.07 h
